Common to all, as to format: functional, cell-based, Homo sapiens
In experiment [1] the test system is Calu-6. Description: Cytotoxic activity was determined in vitro in Calu-6 cell line culture at pH 7.4. The method, boiled down:
(§1)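 Plated at 2×10^6 cells/plate. After one day, medium was replaced with pH 7.4 medium (2.2 g NaHCO3/L) and equilibrated under 5% CO2. Cells got 2 h at 37°C, in quadruplicate, of a 1:2 series 50–0.8 µg/mL (acetone ≤5%), then drug-free pH 7.4 medium for 24–96 h until controls were confluent. Fixed with 3% formaldehyde, stained with 1% crystal violet, A550. IC50 from dose–response curves; mean of four assays ± SD.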

Experiment [2] deals with LXF-289 cell line. Nature of the experiment: Cytotoxic activity was determined in vitro in LXF-289 cell line culture at pH 6.8. The method, boiled down:
(§2)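 Seeded at 2×10^6 cells/plate. Next day, switched to pH 6.8 medium (1.3 g NaHCO3/L, serum acidified with 1 N HCl) and equilibrated in 5% CO2. Exposed for 2 h at 37°C in quadruplicate to 50–0.8 µg/mL (1:2 series; acetone ≤5%), then given drug-free pH 7.4 medium until controls were confluent. Read by formaldehyde fixation and crystal violet at 550 nm. IC50 from dose–response curves, mean of four assays ± SD.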

The test system of experiment [3] is MCF7. Nature of the experiment: Cytotoxic activity was determined in vitro in MCF-7 cell line culture at pH 6.8. The procedure, abridged:
(§3)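 Cells at 2×10^6/plate were moved the next day into pH 6.8 medium (1.3 g NaHCO3/L; serum given 1 N HCl; 30 min 5% CO2). Treated 2 h at 37°C, quadruplicate, 50–0.8 µg/mL in 1:2 steps (acetone ≤5%), then grown in drug-free pH 7.4 medium to control confluence. Crystal violet stain eluted with ethanol/1% acetic acid before A550. IC50 from curves, mean of four assays ± SD.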

For experiment [4], the system named is LXF-289 cell line. Nature of the experiment: Cytotoxic activity was determined in vitro in LXF-289 cell line culture at pH 7.4. The method, boiled down:
as §1

For experiment [5], the system named is Calu-6. Nature of the experiment: Cytotoxic activity was determined in vitro in Calu-6 cell line culture at pH 6.8. The procedure, abridged: as §2
Experiment [6] concerns SK-OV-3. Nature of the experiment: Cytotoxic activity was determined in vitro in SK-OV-3 cell line culture at pH 7.4. The procedure, abridged:
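With 1×10^6 cells/plate seeded, medium was changed the next day to pH 7.4 (2.2 g NaHCO3/L) under 5% CO2. Cells were exposed 2 h at 37°C in quadruplicate to a 1:2 series of 50–0.8 µg/mL (acetone ≤5%), then given drug-free pH 7.4 medium until controls were confluent. Crystal violet read at 550 nm after formaldehyde fixation. IC50 from curves; mean of four assays ± SD.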

In experiment [7] the test system is MCF7. Description: Cytotoxic activity was determined in vitro in MCF-7 cell line culture at pH 7.4. The procedure, abridged:
(§4)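 Using pH 7.4 medium (2.2 g NaHCO3/L) on cells plated a day earlier at 2×10^6/plate, with equilibration in 5% CO2. Compounds were applied for 2 h at 37°C in quadruplicate at 50–0.8 µg/mL (1:2; acetone ≤5%), followed by drug-free pH 7.4 medium until controls were confluent. Fixed and stained with crystal violet, dye eluted with ethanol/1% acetic acid, read at 550 nm. IC50 from curves, mean of four ± SD.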

In experiment [8] the test system is SK-MEL-25. Nature of the experiment: Cytotoxic activity was determined in vitro in SK-MEL-25 cell line culture at pH 7.4. The method, boiled down: as §1
The subject of experiment [9] is KB. Description: Cytotoxic activity was determined in vitro in KB cell line culture at pH 6.8. The method, boiled down:
as §3

In experiment [10] the test system is SK-OV-3. Description: Cytotoxic activity was determined in vitro in SK-OV-3 cell line culture at pH 6.8. The procedure, abridged:
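SK-OV-3 seeded at 1×10^6 cells/plate. Next day, placed in pH 6.8 medium (1.3 g NaHCO3/L, HCl-treated serum, 5% CO2). Given 2 h at 37°C, in quadruplicate, of 50–0.8 µg/mL (1:2; acetone ≤5%), then drug-free pH 7.4 medium until controls were confluent. Formaldehyde-fixed and crystal violet-stained, A550. IC50 from dose–response curves, mean of four assays ± SD.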

Experiment [11] deals with SK-MEL-25. Description: Cytotoxic activity was determined in vitro in SK-MEL-25 cell line culture at pH 6.8. The method, boiled down:
as §2

For experiment [12], the system named is KB. Description: Cytotoxic activity was determined in vitro in KB cell line culture at pH 7.4. The method, boiled down:
as §4

Where only a bound is given, the exact number is not on record here.

Consider “2,6-bis({tricyclo[5.2.2.0^{2,6}]undecan-8-yloxy})-1,3,5,7-tetrathia-4-platinaspiro[3.3]heptane”, for which the IC50 in the experiment on Calu-6 [1] is 18 µM; in the experiment on LXF-289 cell line [2], above 38 µM; in the experiment on MCF7 [3], 32 µM; in the experiment on LXF-289 cell line [4], above 38 µM; with Calu-6 [5] it was 8 µM; in the experiment on SK-OV-3 [6], above 38 µM. The IC50 with MCF7 [7] is above 38 µM; in the experiment with SK-MEL-25 [8], above 38 µM; with KB [9] it was above 77 µM; in the experiment with SK-OV-3 [10], above 38 µM; in the experiment on SK-MEL-25 [11], above 38 µM; in the experiment on KB [12] it was above 77 µM.

In the case of “2,6-bis[(3,3-dimethylbutan-2-yl)oxy]-1,3,5,7-tetrathia-4-platinaspiro[3.3]heptane”, the IC50 in the experiment on Calu-6 [1] stood at 9 µM; in the experiment on LXF-289 cell line [2], 15 µM; in the experiment on MCF7 [3], 7 µM; with LXF-289 cell line [4] it was 18 µM; in the experiment on Calu-6 [5], 9 µM; in the experiment on SK-OV-3 [6], 34 µM. Moreover, the IC50 was 9 µM with MCF7 [7]; 11 µM with SK-MEL-25 [8]; 5 µM in the experiment with KB [9]; 18 µM in the experiment on SK-OV-3 [10]; 10 µM with SK-MEL-25 [11]; 7 µM with KB [12].

For the substance “2,6-dibutoxy-1,3,5,7-tetrathia-4-platinaspiro[3.3]heptane”, the IC50 in the experiment with Calu-6 [1] is 19 µM; with LXF-289 cell line [2], 24 µM; in the experiment with MCF7 [3] it was 7 µM; in the experiment on LXF-289 cell line [4] it was 39 µM; in the experiment with Calu-6 [5], 7 µM; in the experiment with SK-OV-3 [6], 90 µM. In addition, the IC50 was 25 µM in the experiment on MCF7 [7]; 22 µM with SK-MEL-25 [8]; 16 µM with KB [9]; 33 µM in the experiment with SK-OV-3 [10]; 10 µM in the experiment with SK-MEL-25 [11]; 32 µM with KB [12].

For “2,6-dicyclobutoxy-1,3,5,7-tetrathia-4-platinaspiro[3.3]heptane”, the IC50 was 7 µM with Calu-6 [1]; 37 µM with LXF-289 cell line [2]; 11 µM with MCF7 [3]; 44 µM in the experiment on LXF-289 cell line [4]; 3 µM in the experiment on Calu-6 [5]; 19 µM with SK-OV-3 [6]. In addition, the IC50 amounted to 21 µM in the experiment on MCF7 [7]; 12 µM with SK-MEL-25 [8]; 6 µM with KB [9]; 17 µM in the experiment on SK-OV-3 [10]; 7 µM in the experiment on SK-MEL-25 [11]; 20 µM in the experiment on KB [12].

In the case of “2,6-diethoxy-1,3,5,7-tetrathia-4-platinaspiro[3.3]heptane”, the IC50 with Calu-6 [1] amounted to 24 µM; in the experiment with LXF-289 cell line [2], 45 µM; in the experiment with MCF7 [3], 12 µM; in the experiment with LXF-289 cell line [4], 91 µM; in the experiment with Calu-6 [5], 21 µM; with SK-OV-3 [6], 98 µM. The 50% inhibitory concentration (IC50) in the experiment with MCF7 [7] is 47 µM; in the experiment with SK-MEL-25 [8], 56 µM; in the experiment on KB [9], 18 µM; with SK-OV-3 [10], 86 µM; in the experiment with SK-MEL-25 [11] it was 21 µM; with KB [12] it was 58 µM.

Turning to “2,6-dimethoxy-1,3,5,7-tetrathia-4-platinaspiro[3.3]heptane”, the IC50 in the experiment on Calu-6 [1] was 21 µM; in the experiment on LXF-289 cell line [2] it was 39 µM; with MCF7 [3] it was 7 µM; with LXF-289 cell line [4], 102 µM; with Calu-6 [5], 11 µM; in the experiment on SK-OV-3 [6] it was 47 µM. Moreover, the IC50 in the experiment with MCF7 [7] turned out to be 19 µM; in the experiment with SK-MEL-25 [8], 80 µM; in the experiment with KB [9] it was 20 µM; in the experiment with SK-OV-3 [10] it was 26 µM; in the experiment with SK-MEL-25 [11], 14 µM; in the experiment with KB [12] it was 49 µM.

Regarding “2,6-dipropoxy-1,3,5,7-tetrathia-4-platinaspiro[3.3]heptane”, the IC50 in the experiment on Calu-6 [1] worked out at 21 µM; with LXF-289 cell line [2], 37 µM; with MCF7 [3], 4 µM; in the experiment on LXF-289 cell line [4], 49 µM; in the experiment with Calu-6 [5] it was 7 µM; in the experiment on SK-OV-3 [6] it was 50 µM. Moreover, the IC50 came to 9 µM in the experiment with MCF7 [7]; 21 µM in the experiment on SK-MEL-25 [8]; 12 µM with KB [9]; 45 µM in the experiment with SK-OV-3 [10]; 10 µM with SK-MEL-25 [11]; 38 µM in the experiment with KB [12].

Regarding CISPLATIN, the IC50 in the experiment on Calu-6 [1] was 25 µM; with LXF-289 cell line [2], 113 µM; in the experiment on MCF7 [3], 108 µM; with LXF-289 cell line [4], 83 µM; in the experiment on Calu-6 [5], 16 µM; in the experiment on SK-OV-3 [6], 90 µM. For the same substance, the IC50 in the experiment with MCF7 [7] is 160 µM; with SK-MEL-25 [8], 90 µM; in the experiment with KB [9], 55 µM; in the experiment with SK-OV-3 [10] it was 64 µM; with SK-MEL-25 [11], 78 µM; with KB [12], 52 µM.

Source of the values: ChEMBL document CHEMBL1149157, “Synthesis and structure-activity relationship of novel antitumoral platinum xanthate complexes” (J Med Chem, 2004).
